{
  "source": "ChEMBL document CHEMBL4376814",
  "about": "“Novel cyclin-dependent kinase 9 (CDK9) inhibitor with suppression of cancer stemness activity against non-small-cell lung cancer” (Eur J Med Chem, 2019)",
  "key": {"[1]": {"system": "Hepatocyte growth factor receptor (Homo sapiens), P08581 [D1228N]", "experiment": "Inhibition of recombinant human MET A1209G/V1290L/D1246N mutant (974 to end residues) at 1 uM using KKKGQEEEYVFIE as substrate measured after 40 mins in presence of [gamma33P]ATP by scintillation counting method relative to control"}, "[2]": {"molecular_target": "Testis-specific serine/threonine-protein kinase 2 (Homo sapiens) (UniProt Q96PF2)", "sequence (Q96PF2 whole entry)": "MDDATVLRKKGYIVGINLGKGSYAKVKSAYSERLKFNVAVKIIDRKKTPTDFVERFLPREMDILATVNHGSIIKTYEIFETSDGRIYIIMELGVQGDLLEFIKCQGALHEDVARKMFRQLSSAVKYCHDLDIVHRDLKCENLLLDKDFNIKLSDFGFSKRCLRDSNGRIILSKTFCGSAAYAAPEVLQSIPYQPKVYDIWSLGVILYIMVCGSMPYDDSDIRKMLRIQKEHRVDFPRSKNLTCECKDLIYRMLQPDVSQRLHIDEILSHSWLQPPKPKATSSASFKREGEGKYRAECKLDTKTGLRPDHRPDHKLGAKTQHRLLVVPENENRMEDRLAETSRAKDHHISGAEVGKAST", "experiment": "Inhibition of recombinant full-length human TSSK2 at 1 uM using KKKVSRSGLYRSPSMPENLNRPR as substrate measured after 40 mins in presence of [gamma33P]ATP by scintillation counting method relative to control"}, "Homo sapiens": {"organism": "Homo sapiens", "experiment": "Inhibition of recombinant full-length human JNK2alpha2 S51N mutant at 1 uM using ATF2 as substrate measured after 40 mins in presence of [gamma33P]ATP by scintillation counting method relative to control"}, "MCF7": {"system": "MCF7", "experiment": "Antiproliferative activity against human MCF7 cells assessed as inhibition of cell viability at 500 nM after 72 hrs by CCK-8 assay relative to control", "format": "functional", "details": "MCF7, 72 h", "method_in_brief": "(§1)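 Single-concentration viability screen using CCK-8. Cells were seeded at 3000/well and treated for 72 h. A450 read after 1-4 h with reagent. Percent inhibition calculated against untreated control and blank wells as (Ac−As)/(Ac−Ab)×100%.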"}, "[3]": {"molecular_target": "MAP/microtubule affinity-regulating kinase 3 (Homo sapiens) (UniProt P27448)", "experiment": "Inhibition of recombinant full-length human MARK3 at 1 uM using KKKVSRSGLYRSPSMPENLNRPR as substrate measured after 40 mins in presence of [gamma33P]ATP by scintillation counting method relative to control"}, "[4]": {"molecular_target": "CDK6/cyclin D3 (Homo sapiens) (UniProt P30281+Q00534)", "experiment": "Inhibition of recombinant full-length human CDK6/cyclinD3 at 1 uM using histone H1 as substrate measured after 40 mins in presence of [gamma33P]ATP by scintillation counting method relative to control", "format": "protein-complex assay", "method_in_brief": "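Percent inhibition of kinase activity at a single compound concentration, measured by the outsourced Eurofins KinaseProfiler panel. Values are the mean of two independent experiments.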"}, "[5]": {"molecular_target": "Interferon-induced, double-stranded RNA-activated protein kinase (Homo sapiens) (UniProt P19525)", "sequence (P19525 whole entry)": "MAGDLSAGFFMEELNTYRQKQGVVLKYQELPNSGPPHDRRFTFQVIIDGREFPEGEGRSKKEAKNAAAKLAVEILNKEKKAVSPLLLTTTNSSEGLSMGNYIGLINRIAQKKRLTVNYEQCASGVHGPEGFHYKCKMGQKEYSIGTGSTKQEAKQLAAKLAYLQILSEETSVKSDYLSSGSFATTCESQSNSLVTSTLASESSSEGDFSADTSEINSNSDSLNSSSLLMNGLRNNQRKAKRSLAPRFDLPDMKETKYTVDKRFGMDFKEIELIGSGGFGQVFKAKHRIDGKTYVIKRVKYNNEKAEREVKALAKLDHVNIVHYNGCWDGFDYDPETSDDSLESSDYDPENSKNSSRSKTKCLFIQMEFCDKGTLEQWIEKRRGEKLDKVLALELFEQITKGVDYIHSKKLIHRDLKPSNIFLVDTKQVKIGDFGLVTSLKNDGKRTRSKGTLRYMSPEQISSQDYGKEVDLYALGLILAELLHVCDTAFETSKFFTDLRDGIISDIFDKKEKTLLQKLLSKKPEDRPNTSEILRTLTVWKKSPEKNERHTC", "experiment": "Inhibition of recombinant human PKR (252 to end residues) at 1 uM using RSRSRSRSRSRSRSR as substrate measured after 40 mins in presence of [gamma33P]ATP by scintillation counting method relative to control", "method_in_brief": "(§2)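 Single-point inhibition at 1 µM was measured in the Eurofins KinaseProfiler panel. Values are the mean of two independent experiments.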"}, "[6]": {"molecular_target": "Tyrosine-protein kinase ITK/TSK (Homo sapiens) (UniProt Q08881)", "experiment": "Inhibition of recombinant human ITK (352 to 617 residues) at 1 uM using myelin basic protein as substrate measured after 40 mins in presence of [gamma33P]ATP by scintillation counting method relative to control"}, "[7]": {"system": "Angiopoietin-1 receptor (Homo sapiens), Q02763 [Q939H,Q940H,Y897S]", "experiment": "Inhibition of human Tie2 Q939H/Q940H/Y897S mutant (771 to end residues) at 1 uM using EFPIYDFLPAKKK as substrate measured after 40 mins in presence of [gamma33P]ATP by scintillation counting method relative to control", "method_in_brief": "as §2"}, "[8]": {"molecular_target": "Homeodomain-interacting protein kinase 3 (Homo sapiens) (UniProt Q9H422)", "sequence (Q9H422 whole entry, looked up, the tested form may be a part)": "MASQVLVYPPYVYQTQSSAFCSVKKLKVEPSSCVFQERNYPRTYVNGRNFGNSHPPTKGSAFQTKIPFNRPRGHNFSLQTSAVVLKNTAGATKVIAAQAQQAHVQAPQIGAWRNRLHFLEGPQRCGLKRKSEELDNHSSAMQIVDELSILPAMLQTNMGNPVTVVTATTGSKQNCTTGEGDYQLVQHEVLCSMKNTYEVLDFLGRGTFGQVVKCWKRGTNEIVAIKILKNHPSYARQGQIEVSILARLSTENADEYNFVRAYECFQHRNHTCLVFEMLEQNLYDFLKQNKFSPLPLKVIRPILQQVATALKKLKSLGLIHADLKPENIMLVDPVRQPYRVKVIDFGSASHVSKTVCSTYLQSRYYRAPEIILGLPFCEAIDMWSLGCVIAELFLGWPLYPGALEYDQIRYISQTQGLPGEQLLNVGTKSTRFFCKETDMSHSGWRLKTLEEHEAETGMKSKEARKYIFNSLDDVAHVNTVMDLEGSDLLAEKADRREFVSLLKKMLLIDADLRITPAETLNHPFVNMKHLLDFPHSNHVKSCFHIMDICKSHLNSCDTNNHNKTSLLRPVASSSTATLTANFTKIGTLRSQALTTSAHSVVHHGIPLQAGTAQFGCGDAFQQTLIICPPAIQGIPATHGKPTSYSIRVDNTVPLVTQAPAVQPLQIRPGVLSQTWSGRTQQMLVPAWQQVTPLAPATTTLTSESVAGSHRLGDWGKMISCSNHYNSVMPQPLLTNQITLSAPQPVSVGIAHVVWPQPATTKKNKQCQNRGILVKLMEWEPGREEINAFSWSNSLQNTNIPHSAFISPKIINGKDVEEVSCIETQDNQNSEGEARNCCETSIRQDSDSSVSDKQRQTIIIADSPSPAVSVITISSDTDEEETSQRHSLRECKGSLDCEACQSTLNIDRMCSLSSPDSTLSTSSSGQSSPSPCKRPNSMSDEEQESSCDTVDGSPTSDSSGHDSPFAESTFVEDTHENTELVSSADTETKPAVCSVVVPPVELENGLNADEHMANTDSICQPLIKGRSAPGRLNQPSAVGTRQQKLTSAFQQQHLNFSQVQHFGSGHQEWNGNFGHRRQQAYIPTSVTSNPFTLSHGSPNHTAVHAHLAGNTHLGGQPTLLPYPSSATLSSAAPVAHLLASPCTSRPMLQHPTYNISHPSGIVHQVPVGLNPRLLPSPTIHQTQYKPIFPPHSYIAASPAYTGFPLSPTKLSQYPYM", "experiment": "Inhibition of recombinant human HIPK3 (161 to 562 residues) at 1 uM using myelin basic protein as substrate measured after 40 mins in presence of [gamma33P]ATP by scintillation counting method relative to control"}, "NCI-H1299 [9]": {"system": "NCI-H1299", "experiment": "Induction of cell cycle arrest in human H1299 cells assessed as accumulation at G2/M phase after 24 hrs by propidium iodide/RNase staining based flow cytometric analysis", "format": "functional", "method_in_brief": "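A549 and H1299 plated at 5×10^5 cells/mL in 6-well plates, treated after adherence for 24 h. Washed with PBS, fixed overnight in ice-cold 75% ethanol, stained with propidium iodide plus RNase A for 30 min at 37 °C, analysed by flow cytometry for phase distribution. Means ± SD, three independent experiments.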"}, "[10]": {"molecular_target": "Tyrosine-protein kinase BTK (Homo sapiens) (UniProt Q06187)", "sequence (Q06187 whole entry)": "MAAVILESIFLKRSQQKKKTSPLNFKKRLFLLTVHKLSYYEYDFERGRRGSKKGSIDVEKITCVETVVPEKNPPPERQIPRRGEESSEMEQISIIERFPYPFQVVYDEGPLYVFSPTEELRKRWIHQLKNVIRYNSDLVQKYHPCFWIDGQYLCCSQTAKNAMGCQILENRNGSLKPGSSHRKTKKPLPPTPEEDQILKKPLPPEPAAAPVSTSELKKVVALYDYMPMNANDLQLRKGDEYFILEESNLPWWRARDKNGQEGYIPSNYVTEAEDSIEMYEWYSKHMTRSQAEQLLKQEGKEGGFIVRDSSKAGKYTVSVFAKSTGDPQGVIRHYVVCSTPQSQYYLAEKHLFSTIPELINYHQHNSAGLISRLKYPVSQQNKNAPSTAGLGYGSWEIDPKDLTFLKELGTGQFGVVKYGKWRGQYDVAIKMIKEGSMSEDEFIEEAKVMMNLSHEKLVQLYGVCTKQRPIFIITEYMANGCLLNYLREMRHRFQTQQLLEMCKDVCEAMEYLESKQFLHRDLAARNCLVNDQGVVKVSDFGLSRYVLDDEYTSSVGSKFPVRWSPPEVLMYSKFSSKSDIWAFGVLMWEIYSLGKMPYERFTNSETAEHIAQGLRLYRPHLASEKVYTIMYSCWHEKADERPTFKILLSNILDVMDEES", "experiment": "Inhibition of full-length recombinant human BTK at 1 uM using KVEKIGEGTYGVVYK as substrate measured after 40 mins in presence of [gamma33P]ATP by scintillation counting method relative to control", "method_in_brief": "as §2"}, "NCI-H1299 [11]": {"system": "NCI-H1299", "experiment": "Antitumour activity against human H1299 cells xenografted in Balb/c mouse assessed as effect on CDK9 level at 20 to 80 mg/kg, po administered for 3 weeks by […] based light microscopic analysis", "format": "functional, organism-based", "method_in_brief": "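Tumours came from the H1299 oral-dosing xenograft run for 3 weeks. Formalin-fixed, paraffin-embedded 5-µm sections were deparaffinized and rehydrated. Primary antibodies (CDK9, cyclin T1, p-Rb Ser780, RNAPII CTD Ser5, Oct4) used at 1:100 overnight at 4 °C. Biotinylated secondary for 1 h at room temperature, then ABC-peroxidase/DAB, hematoxylin counterstain and light microscopy.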"}, "[12]": {"molecular_target": "[Pyruvate dehydrogenase (acetyl-transferring)] kinase isozyme 4, mitochondrial (Homo sapiens) (UniProt Q16654)", "sequence (Q16654 whole entry, looked up)": "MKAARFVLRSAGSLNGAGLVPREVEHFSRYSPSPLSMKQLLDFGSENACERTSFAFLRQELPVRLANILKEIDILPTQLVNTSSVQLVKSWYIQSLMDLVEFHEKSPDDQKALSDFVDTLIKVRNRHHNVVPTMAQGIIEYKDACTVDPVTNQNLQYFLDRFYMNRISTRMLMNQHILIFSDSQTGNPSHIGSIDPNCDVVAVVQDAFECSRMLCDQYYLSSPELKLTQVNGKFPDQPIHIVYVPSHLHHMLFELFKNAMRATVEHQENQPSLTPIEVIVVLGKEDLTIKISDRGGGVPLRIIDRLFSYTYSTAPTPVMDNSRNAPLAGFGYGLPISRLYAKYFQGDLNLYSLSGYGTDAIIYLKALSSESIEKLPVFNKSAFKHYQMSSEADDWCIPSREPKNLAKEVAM", "experiment": "Inhibition of recombinant full-length human PDHK4 at 1 uM using KKKYHGHSMSDPGVSYRT as substrate measured after 40 mins in presence of [gamma33P]ATP by scintillation counting method relative to control"}, "[13]": {"molecular_target": "Inhibitor of nuclear factor kappa-B kinase subunit alpha (Homo sapiens) (UniProt O15111)", "sequence (O15111 whole entry)": "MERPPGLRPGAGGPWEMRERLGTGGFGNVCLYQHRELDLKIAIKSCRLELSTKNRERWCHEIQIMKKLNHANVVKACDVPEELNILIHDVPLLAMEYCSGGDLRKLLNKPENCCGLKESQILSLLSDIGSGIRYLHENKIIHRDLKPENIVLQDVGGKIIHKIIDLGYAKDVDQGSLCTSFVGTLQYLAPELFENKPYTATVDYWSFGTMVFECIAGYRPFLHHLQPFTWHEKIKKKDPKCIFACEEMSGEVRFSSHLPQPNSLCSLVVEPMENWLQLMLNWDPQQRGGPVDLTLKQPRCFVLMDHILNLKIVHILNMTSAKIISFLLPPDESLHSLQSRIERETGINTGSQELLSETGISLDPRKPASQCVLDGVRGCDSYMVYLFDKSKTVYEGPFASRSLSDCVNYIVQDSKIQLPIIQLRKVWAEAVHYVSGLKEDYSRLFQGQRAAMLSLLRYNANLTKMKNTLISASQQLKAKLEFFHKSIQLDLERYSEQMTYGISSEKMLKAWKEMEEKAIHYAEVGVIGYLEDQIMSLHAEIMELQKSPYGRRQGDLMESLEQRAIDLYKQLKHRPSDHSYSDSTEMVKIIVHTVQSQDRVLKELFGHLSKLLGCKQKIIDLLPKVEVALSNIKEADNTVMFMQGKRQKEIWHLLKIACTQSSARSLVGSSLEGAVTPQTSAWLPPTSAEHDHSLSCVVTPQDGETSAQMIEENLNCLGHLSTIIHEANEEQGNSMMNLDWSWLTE", "experiment": "Inhibition of human full length recombinant IKKalpha at 1 uM using peptide as substrate incubated for 40 mins in presence of [gamma-33P]ATP at Km concentration by radiometric assay relative to control"}, "A549": {"system": "A549", "experiment": "Antiproliferative activity against human A549 cells assessed as inhibition of cell viability at 10 uM after 72 hrs by CCK-8 assay relative to control", "format": "functional", "details": "A549, 72 h", "method_in_brief": "as §1"}, "[14]": {"molecular_target": "Cyclin-dependent kinase 5/CDK5 activator 1 (Homo sapiens) (UniProt Q00535+Q15078)", "experiment": "Inhibition of recombinant full-length human CDK5/p35 at 1 uM using Histone H1 as substrate measured after 40 mins in presence of [gamma33P]ATP by scintillation counting method relative to control", "format": "protein-complex assay"}, "[15]": {"molecular_target": "NUAK family SNF1-like kinase 1 (Homo sapiens) (UniProt O60285)", "sequence (O60285 whole entry)": "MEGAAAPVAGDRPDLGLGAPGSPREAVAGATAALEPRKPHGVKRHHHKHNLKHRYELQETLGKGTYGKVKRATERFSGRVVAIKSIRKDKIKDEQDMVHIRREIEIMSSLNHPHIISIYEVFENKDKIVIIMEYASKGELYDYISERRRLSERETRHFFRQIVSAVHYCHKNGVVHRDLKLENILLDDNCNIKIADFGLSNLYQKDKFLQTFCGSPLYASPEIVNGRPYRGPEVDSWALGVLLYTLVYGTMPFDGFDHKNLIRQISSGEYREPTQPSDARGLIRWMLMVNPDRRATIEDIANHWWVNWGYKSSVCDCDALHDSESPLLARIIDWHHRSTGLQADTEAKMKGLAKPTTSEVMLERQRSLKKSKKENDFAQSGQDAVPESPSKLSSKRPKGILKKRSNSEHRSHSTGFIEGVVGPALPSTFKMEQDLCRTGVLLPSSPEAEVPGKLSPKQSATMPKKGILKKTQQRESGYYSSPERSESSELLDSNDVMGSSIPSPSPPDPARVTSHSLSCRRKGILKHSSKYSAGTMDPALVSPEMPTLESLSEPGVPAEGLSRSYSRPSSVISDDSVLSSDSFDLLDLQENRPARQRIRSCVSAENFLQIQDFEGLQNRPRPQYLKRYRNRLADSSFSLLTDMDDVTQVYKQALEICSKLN", "experiment": "Inhibition of recombinant human ARK5 (2 to end residues) at 1 uM using KKKVSRSGLYRSPSMPENLNRPR as substrate measured after 40 mins in presence of [gamma33P]ATP by scintillation counting method relative to control"}, "[16]": {"molecular_target": "NT-3 growth factor receptor (Homo sapiens) (UniProt Q16288)", "experiment": "Inhibition of recombinant human TrkC (510 to end residues) at 1 uM using GEEPLYWSFPAKKK as substrate measured after 40 mins in presence of [gamma33P]ATP by scintillation counting method relative to control"}, "[17]": {"system": "Tyrosine-protein kinase receptor UFO (Homo sapiens), P30530 [Q764R]", "experiment": "Inhibition of recombinant human AXL Q764R mutant (473 to end residues) at 1 uM using KKSRGDYMTMQIG as substrate measured after 40 mins in presence of [gamma33P]ATP by scintillation counting method relative to control"}},
  "note": "Calls of active or inactive are those of the source. The calls are words filed in the database; no cut-off is given here.",
  "data": [
    {"smiles": "CN(C)C(=O)c1cc2cnc(Nc3ccc(NC(=O)CCCCCCCN=C=S)cc3)nc2n1C1CCCC1", "values": [
      {"measurement": "inhibition", "setting": "[1]", "value": 65, "unit": "%"},
      {"measurement": "inhibition", "setting": "[2]", "value": -3, "unit": "%"},
      {"measurement": "inhibition", "setting": "Homo sapiens", "value": 40, "unit": "%"},
      {"measurement": "inhibition at 0.5 µM", "setting": "MCF7", "value": 62, "unit": "%"},
      {"measurement": "inhibition", "setting": "[3]", "value": 43, "unit": "%"},
      {"measurement": "inhibition", "setting": "[4]", "value": 79, "unit": "%"},
      {"measurement": "inhibition", "setting": "[5]", "value": 11, "unit": "%"},
      {"measurement": "inhibition", "setting": "[6]", "value": 91, "unit": "%"},
      {"measurement": "inhibition", "setting": "[7]", "value": 20, "unit": "%"},
      {"measurement": "inhibition", "setting": "[8]", "value": 26, "unit": "%"},
      {"measurement": "Activity", "setting": "NCI-H1299 [9]", "value": "Dose-dependent effect"},
      {"measurement": "inhibition", "setting": "[10]", "value": 96, "unit": "%"},
      {"measurement": "Activity", "setting": "NCI-H1299 [11]", "value": "inactive"},
      {"measurement": "inhibition", "setting": "[12]", "value": -3, "unit": "%"},
      {"measurement": "inhibition", "setting": "[13]", "value": -1, "unit": "%"},
      {"measurement": "inhibition at 10 µM", "setting": "A549", "value": 99.2, "unit": "%"},
      {"measurement": "inhibition", "setting": "[14]", "value": 59, "unit": "%"},
      {"measurement": "inhibition", "setting": "[15]", "value": 79, "unit": "%"},
      {"measurement": "inhibition", "setting": "[16]", "value": 80, "unit": "%"},
      {"measurement": "inhibition", "setting": "[17]", "value": 71, "unit": "%"}
    ]}
  ]
}
